Assay results from publication PMC3042036 (Pharmacological research : the official journal of the …, 2010).

What was measured:
[1] = Plasma and brain compound concentrations after i.p. administration to mice; type: in vivo, mice (B6C3F1); settings: for concentration at 2 h / Kp at 2 h: 5 mg/kg; for Plasma drug level / Brain drug level / B/P (Brain-to-Plasma ratio): mice; for B/P (Brain-to-Plasma ratio): total drug
Method in brief: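 Male B6C3F1 mice are dosed i.p. with test compound in DMSO. Brains are sonicated in 10 mM ammonium acetate, pH 5.7 (1:2 w/v). Plasma comes from blood collected with EDTA and spun 10 min at 4500g, 4°C. Each 50 μl aliquot is precipitated with 0.2 ml acetonitrile and spun at 15,000g. Supernatants are quantified by LC-MS/MS.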

[2] = test system: acetyl-tubulin in PC12 cells; experiment: Acetyl-tubulin levels in PC12 cells; type: cell-based; settings: 24 hours treatment, increasing concentrations
brain acetyl-tubulin = experiment: Brain acetyl-tubulin ELISA after administration to mice; type: in vivo, mice (B6C3F1); settings: for Brain acetyl-tubulin relative to vehicle: 16 hours after dosing
Method in brief: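 Young male B6C3F1 mice (2–3 months) get a single i.p. dose of test compound in DMSO (~40 μl, scaled to body weight), n=3–6 per group. Brain hemispheres are sonicated 1:5 w/v in RIPA with protease inhibitors and trichostatin A. Sandwich ELISA uses 12G10 α-tubulin capture and HRP-acetyl-tubulin detection at 450 nm. Inputs run from 60 to 2.2 ng/μl in duplicate and are fit to the vehicle input curve.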

[3] = test system: optic nerve (ON) acetyl-tubulin; experiment: Optic nerve acetyl-tubulin ELISA after administration to mice; type: in vivo, mice (B6C3F1); settings: 1, 3 and 10 mg/kg i.p., 16 hours after dosing
Method in brief: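 Male B6C3F1 mice (2–3 months, n=3/treatment) get a single i.p. dose of test compound in DMSO, volume scaled to body weight. Optic nerves are taken 16 hours later and sonicated 1:5 w/v in RIPA with inhibitors. Acetyl-tubulin is measured by α-tubulin-capture/HRP-acetyl-tubulin ELISA at 450 nm, using duplicate serial inputs. Values are read off a vehicle-control input curve and normalized to vehicle mice.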

[4] = test system: Tg mice that express human tau; settings: cited from earlier work
P-gp (human MDR1) = P-gp (human MDR1) (Homo sapiens, UniProt P08183); experiment: MDCK-MDR bi-directional permeability assay; settings: dog, MDCK-MDR1, pH 7.4
[5] = target: T1, Pgp (human MDR1) in MDCK-MDR cells (Homo sapiens, UniProt P08183); experiment: MDCK-MDR bi-directional permeability assay; settings: 5 μM test compound; for Papp (A-B) / Papp (B-A): pH 7.4
[6] = target: T1, Pgp (human MDR1) in MDCK-MDR cells; experiment: Inhibition of Pgp-mediated transport of digoxin in MDCK-MDR cells; settings: 10 μM digoxin + 5 μM test compound
[7] = male, B6C3F1, mouse, brain, intraperitoneal, 3 mg/kg
[8] = male, B6C3F1, mouse, brain, ip, 10 mg/kg
[9] = male, B6C3F1, mouse, brain/plasma, ip
[10] = male, B6C3F1, mouse, plasma, ip

Chain of P-gp (human MDR1) (P08183 whole entry): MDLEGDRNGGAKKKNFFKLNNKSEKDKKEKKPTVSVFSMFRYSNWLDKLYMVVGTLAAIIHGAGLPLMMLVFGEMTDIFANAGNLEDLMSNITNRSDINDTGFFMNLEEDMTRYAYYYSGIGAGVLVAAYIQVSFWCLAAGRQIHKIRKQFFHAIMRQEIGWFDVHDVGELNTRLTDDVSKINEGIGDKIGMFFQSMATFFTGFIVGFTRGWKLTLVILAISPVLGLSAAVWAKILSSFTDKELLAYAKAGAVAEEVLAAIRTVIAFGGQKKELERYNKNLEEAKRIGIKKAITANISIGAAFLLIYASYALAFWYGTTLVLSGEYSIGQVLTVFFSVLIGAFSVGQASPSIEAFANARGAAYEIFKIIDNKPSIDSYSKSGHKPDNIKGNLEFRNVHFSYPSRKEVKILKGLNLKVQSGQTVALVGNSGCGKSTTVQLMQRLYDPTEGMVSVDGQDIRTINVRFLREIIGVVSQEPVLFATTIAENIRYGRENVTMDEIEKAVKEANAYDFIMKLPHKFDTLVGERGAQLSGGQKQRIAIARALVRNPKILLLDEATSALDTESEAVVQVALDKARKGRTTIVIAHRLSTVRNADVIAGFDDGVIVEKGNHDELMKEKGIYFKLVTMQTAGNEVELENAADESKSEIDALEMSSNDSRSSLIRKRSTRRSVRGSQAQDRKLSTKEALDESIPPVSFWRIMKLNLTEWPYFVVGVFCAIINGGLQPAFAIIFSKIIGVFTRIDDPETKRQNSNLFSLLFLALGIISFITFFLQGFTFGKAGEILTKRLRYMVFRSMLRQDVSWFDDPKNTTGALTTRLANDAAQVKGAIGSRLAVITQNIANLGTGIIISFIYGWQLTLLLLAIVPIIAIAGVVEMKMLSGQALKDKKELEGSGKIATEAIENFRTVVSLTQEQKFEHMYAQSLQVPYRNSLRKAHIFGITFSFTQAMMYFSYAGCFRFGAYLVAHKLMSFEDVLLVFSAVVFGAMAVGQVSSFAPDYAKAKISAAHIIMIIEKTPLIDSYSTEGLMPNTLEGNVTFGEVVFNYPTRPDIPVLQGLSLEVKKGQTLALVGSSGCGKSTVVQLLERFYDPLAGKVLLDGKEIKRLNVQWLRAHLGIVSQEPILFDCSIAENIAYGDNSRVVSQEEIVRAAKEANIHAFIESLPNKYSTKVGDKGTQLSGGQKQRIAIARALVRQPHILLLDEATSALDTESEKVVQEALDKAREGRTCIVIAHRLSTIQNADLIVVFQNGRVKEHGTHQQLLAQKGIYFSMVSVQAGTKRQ
T1 sequence (P08183 whole entry): as above

SMILES | concentration at 2 h ([1]; male, B6C3F1, mouse, brain, ip) | concentration at 24 h [1, 8] | Kp at 2 h [1, 9] | concentration at 2 h [1, 10] | Plasma drug level ([1]; i.p. 10 mg/kg, 24 hours) | ON acetyl-tubulin relative to vehicle (in words) [3] | Brain drug level ([1]; i.p. 5 mg/kg, 2 hours) | Plasma drug level ([1]; i.p. 5 mg/kg, 2 hours) | B/P (Brain-to-Plasma ratio) ([1]; i.p. 5 mg/kg, 2 hours) | Brain drug level ([1]; i.p. 10 mg/kg, 24 hours) | Papp (A-B) [5] | Papp (B-A) [5] | further results
C/C1=C/C[C@@H](/C(C)=C/c2csc(C)n2)OC(=O)C[C@H](O)C(C)(C)C(=O)[C@H](C)[C@@H](O)[C@@H](C)CCC1 [CNDR-66, Epothilone D] | 109 ng/g | 64 ng/g | 7.6 | 14 ng/mL | BLD | elevation of acetyl-tubulin at all doses |  |  |  |  |  |  | Brain elimination half-life compared with plasma ([1]; full pharmacokinetic analysis, data not shown): far exceeded that observed in the plasma; concentration at 7 days [1, 7]: 8.3 ng/g; concentration at 10 days [1, 7]: 1.8 ng/g; Amount of acetyl-tubulin in PC12 cells [2]: significant concentration-dependent increase; Brain acetyl-tubulin levels (brain acetyl-tubulin; single 1 mg/kg, 7 days after dosing): significant increase of brain acetyl-tubulin; Brain acetyl-tubulin levels (brain acetyl-tubulin; single 3 mg/kg, 6 and 10 days after dosing): increased acetyl-tubulin levels; Brain acetyl-tubulin levels (brain acetyl-tubulin; single 3 mg/kg, 7 days after dosing): increase of acetyl-tubulin; Brain acetyl-tubulin levels (brain acetyl-tubulin; single 3 mg/kg, 14 days after dosing): statistically insignificant change; Brain acetyl-tubulin levels (brain acetyl-tubulin; single 6 mg/kg, 7 days after dosing, compared with 3 mg/kg): not further increased; Effect in Tg mice that express mutant human tau [4]: improve CNS axonal integrity, MT density and cognitive performance; Papp A→B at 2 h, 5 µM (P-gp (human MDR1)): 30 ×10⁻⁶ cm/s; Papp B→A at 2 h, 5 µM (P-gp (human MDR1)): 46.8 ×10⁻⁶ cm/s; efflux ratio at 2 h, 5 µM (P-gp (human MDR1)): 1.6; Efflux Ratio (B-A)/(A-B) [5]: near unity; Inhibition of Pgp transport of digoxin (in words) [6]: potent inhibitor of Pgp transport
C/C1=C/C[C@@H](/C(C)=C/c2csc(CO)n2)OC(=O)C[C@H](O)C(C)(C)C(=O)[C@H](C)[C@@H](O)[C@@H](C)/C=C/C1 [CNDR-88] |  |  |  |  | 6.1 ng/mL | neither CNDR-86 nor CNDR-88 elicited a change at any dose | 30 ng/g | 12 ng/mL | 2.6 | 45 ng/g | 0.8 10^−6 cm/s | 58.6 10^−6 cm/s | B/P (Brain-to-Plasma ratio) ([1]; i.p. 10 mg/kg, 24 hours): 7.3
C/C1=C/C[C@@H](/C(C)=C/c2csc(CO)n2)OC(=O)C[C@H](O)C(C)(C)C(=O)[C@H](C)[C@@H](O)[C@@H](C)CCC1 [CNDR-89, 12,13-desoxy-epothilone F] |  |  |  |  | BLD | only resulted in an increase of the stabilized MT biomarker at 10 mg/kg | 24 ng/g | 6.8 ng/mL | 3.5 | 13 ng/g | 2.3 10^−6 cm/s | 63 10^−6 cm/s | Brain acetyl-tubulin relative to vehicle (brain acetyl-tubulin; 3 mg/kg i.p.): increase of acetyl-tubulin relative to vehicle; Brain acetyl-tubulin relative to vehicle (brain acetyl-tubulin; 10 mg/kg i.p.): no effect
C/C(=C\c1csc(C)n1)[C@@H]1C[C@@H]2O[C@]2(C)CCC[C@H](C)[C@H](O)[C@@H](C)C(=O)C(C)(C)[C@@H](O)CC(=O)N1 [CNDR-90, ixabepilone, reference compound] | 142 ng/g | 107 ng/g | 0.4 | 319 ng/mL |  |  |  |  |  |  |  |  | Kp at 24 h ([1]; male, B6C3F1, mouse, brain/plasma, ip, 10 mg/kg): 2.6; concentration at 24 h ([1]; male, B6C3F1, mouse, plasma, ip, 10 mg/kg): 41 ng/mL
CC(=O)O[C@H]1C(=O)[C@@]2(C)[C@H]([C@H](OC(=O)c3ccccc3)[C@]3(O)C[C@H](OC(=O)[C@H](O)[C@@H](NC(=O)c4ccccc4)c4ccccc4)C(C)=C1C3(C)C)[C@]1(OC(C)=O)CO[C@@H]1C[C@@H]2O [Paclitaxel, reference compound] | 85 ng/g |  |  | 1290 ng/mL |  |  |  |  | 0.07 |  |  |  | Effect in Tg mice that over-express human tau ([4]; drug absorption at peripheral neuromuscular junctions): increased MT density and marked improvement in motor function
